From the EternaBench riboswitch data

Test system: MS2 coat protein
Assay: apparent Kd, MS2 coat protein; higher = weaker binding; RNA-MaP array; FMN 200 µM where present
How it was run: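 In 100 mM Tris-HCl pH 7.5, 80 mM KCl, 4 mM MgCl2, BSA, DTT, yeast tRNA and Tween-20, SNAP-549-labelled MS2 coat protein was titrated from 0.7 or 1.5 nM, doubling to 3 µM, over designs transcribed by stalled E. coli RNA polymerase on Illumina sequencing-chip clusters. This was done first without ligand, then with ligand held constant. After green signal was normalised to red-channel RNA signal and control-cluster median Fmax, the apparent Kd was taken as the median of filtered per-cluster binding-curve fits.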

[1] = designed as: OFF switch for flavin mononucleotide, no ligand
[2] = ligand present: flavin mononucleotide, designed as: OFF switch for flavin mononucleotide
[3] = designed as: ON switch for flavin mononucleotide, no ligand
[4] = ligand present: flavin mononucleotide, designed as: ON switch for flavin mononucleotide

Row | Sequence | apparent Kd [1] [nM] | apparent Kd [2] [nM] | apparent Kd [3] [nM] | apparent Kd [4] [nM]
1 | UGUUUUCAUGUAGGAUAUGCUUGUCGUAGAUACGCAGAAGGACAUGAGGAUCACCCAUGUUAAAGCGACAGAGUAUAGAUUCUU | 16.3 | 22.3 |  | 
2 | GCGGGACGUCGAGGAUAUGGGUGUGCGAGUCUUGGCACUGGACAUGAGGAUCACCCAUGUCGCUUCCAGAAGGCGACGUCCCUA |  |  | 34.8 | 6.67
3 | GGGCUGUCAGGAUAUGGGCUCGGGCUCGAAAGGGCUCGGGCUCAGAAGGGACAUGAGGAUCACCCAUGUGGCUC | 43.8 | 58 |  | 
4 | AUAAAACAUGAGGAUCACCCAUGUCAACAAAGUCGAGGAUAUGGGCAAAUAAAAUAAGAACCAGAAGGCGAAUAAU |  |  | 398 | 36.6
5 | ACAUGUUUUGUAGGAUAUCACUAGUUGUGUUAUAUAUUUGUUAUAAUGUAUUGAGAAGGACAUUUACAUGAGGAUCACCCAUGU |  | 7.44 |  | 
6 | UCCGCGCGCGUAGGAUAUACAUGAGGAUCACCCAUGUACCCAUAUGGCUUCCUGAAUCUUGCAAUGUAGAAGGACGCCCGUGGG | 35.8 | 36.1 |  | 
7 | AAAGCACAUGAGGAUCACCCAUGUGGAAAUAACACAGGAUAUCUGGCCUAAGCUUAGGCGAGAGAAGGGUGACCUA |  |  | 88.9 | 223
8 | GGUACUAUCACAGGAUAUGCUUUCCUUUGGGAAGCAGAAGGGUGUAACAUGAGGAUCACCCAUGUGGUGCCAGGGCGUGGGCCC |  |  | 154 | 17
9 | CCUAGUUGGUAAGGAUAUCCUACACUGUUCUGACCCGUGCAAGCUACAUGAGGAUCACCCAUGUGGGAGAAGGUGCGUCGACGC | 24 | 24.9 |  | 
10 | GUAGCAUACCGAGGAUAUUCAUAUCGGAAACGAACAUGAGGAUCACCCAUGUGGCGAAAGCCUUGGGAGAAGGCGGAAUGCUAC |  |  | 589 | 24.5
11 | AAUUCAAACAGAGGAUAUUGUUUAUCUCUAUUGCAAGAAGGCUGAUCUUACUACCCACUUAUGAAACAUGAGGAUCACCCAUGU |  |  | 34.6 | 30.1
12 | UUAACAUGAGGAUCACCCAUGUCGUGCAAGAUGAGUUCUGGUGAGGAUAUACAUGGUAAAGAACUGUAGAAGGCACUGGGUACA |  |  | 290 | 139
13 | AAAACAUGAGGAUCACCCAUGUAAAGAUCGGUCGAUGAAGGUGAGGAUAUACAAAACUUUAUGGAGUAGAAGGCACUGGGUUGA |  |  | 185 | 69.8
14 | UCAUCGUGAGGAUAUUAUCGUAAGUGCAGGGUCUGACUUAGUAAGAAGGCACAUGAGGAUCACCCAUGUCCCUC | 20.2 | 28.5 |  | 
15 | GGAUGACAUAGUCAUCCUUAACGAACAUGAGGAUCACCCAUGUAGGAUAUGCUACUCAAAGAGUAGCAGAAGGGUAUGUGUCUU | 53.6 | 56.3 |  | 
16 | UGGUGUGAAGGAUAUACAUGAGGAUCACCCAUGUAUGAGGUGGAGGUUGAGGUGGAGGGUAGAAGGUCAGGUGG | 27.3 | 27 |  | 
17 | GCAGGAUAAGUGAGGAUAUACCUAUGGAUACAUAGGUAGAAGGCACAUGAGGAUCACCCAUGUUCCUUGCCUGC | 13 | 42.7 |  | 
18 | AAGGUACAUGAGGAUCACCCAUGUGGGUCGAACGCAGGAUAUCGCCGUUGGCCCUGGCGGCGAGAAGGGUGCCGAA |  |  | 189 | 175
19 | GGAUUACAUGAGGAUCACCCAUGUGAGGAUAUCGAUGUCCUGUGUGGAGUGCGGGACUCGAGAAGGCACUUGGA | 43.8 | 219 |  | 

Row | Sequence | apparent Kd [1] [nM] | apparent Kd [2] [nM] | apparent Kd [3] [nM] | apparent Kd [4] [nM]
20 | GUGUAGAUAGGAUAUGCAUAGAGCUUACGAAAGUAGGCUCUACAUGAGGAUCACCCAUGUAGAAGGGUCUACAC | 27.9 | 21.2 |  | 
21 | UGUCGGAGCAGAGGAUAUUACAUGAGGAUCACCCAUGUAUGAACCAAUAGCGGGAAACAGCAAUGUAAGAAGGCUGCUCCGACA | 34.6 | 140 |  | 
22 | GCACAUGGCAUAGGAUAUAGAACUAUACAUUAUAUAGGUAGUGUCACAACACUAGAAGGAUGAAACAUGAGGAUCACCCAUGUA |  |  | 14.9 | 12.2
23 | GGUCCAUCAUGAGGAUAUGGCACCUUAUUGGUGCCAGAAGGCAUGUCUAUAGACAUGAGGAUCACCCAUGUAAUAAAAUGGACC |  |  | 571 | 61.5
24 | UUGGACGUCGUAGGAUAUGUAGGAGAUUCCUACAUGAGGAUCACCCAUGUUGACAUGGAAGAAGGACAGAAGGACGAUGUCCAU |  |  | 328 | 20.4
25 | GUGAGGUCAGGAUAUGCAUGGCGGGACUUGCGUCGUGGCGUGGAGAAGGGACAUGAGGAUCACCCAUGUGGAGG | 115 | 95 |  | 
26 | GCACUUCGGCAGAAGGGACUAAGGGUAUGGUAGUCAGGAUAUGCAGGGUGGGCGUUUCACAUGAGGAUCACCCAUGUAGGACCA |  |  | 21.1 | 7.78
27 | ACAAGAUCAGGAUAUACAUGAGGAUCACCCAUGUAUAUAAAAAAAAAACUUUCUUCAUGUAGAAGGGAUCUUGU | 17.4 | 46 |  | 
28 | UUGUUACAUGAGGAUCACCCAUGUGAGGAUAUGAGUCAGUCACGGUGACGUGGCUGACUCAGAAGGCACUAUGG | 300 | 149 |  | 
29 | GUGCAGGUAGGAUAUCCACCGGCAAACAUGAGGAUCACCCAUGUGACGCUCCCUUGUCUUGGAGAAGGGCCGGCAU | 33.1 | 27.5 |  | 
30 | CAGUACUGAGGAUAUACAUGAGGAUCACCCAUGUGUUCCUUGUAGGAUAUGCGCAAAAGUAGAAGCCAGAAGGAGAUGUGCCUA | 6.95 | 7.31 |  | 
31 | UUGGGACAUGAGGAUCACCCAUGUCAGGAUAUCCCGGCCCGCCCGUGAGGGCGGGCCGGGAGAAGGGACCUUUG | 41 | 42.9 |  | 
32 | AUAAUGAGAGGAUAUACAUGAGGAUCACCCAUGUAAUUAACACGGCGAGCUCCAAUACGUAGAAGGCUCAUUUA | 49.2 | 35 |  | 
33 | UAAAUUAACAAGAAGGCUAACAUGAGGAUCACCCAUGUUGUACAUGGAUAUAGAGGAUAUUGCUAAUAAUUUUUUAUCAUAAUU | 20.8 | 17.6 |  | 
34 | GUCGAGUGAGGAUAUUGAAUCGGUGGCAGACCACACGAGCUCGAGAAGGCACAUGAGGAUCACCCAUGUGGGUC | 28.1 | 41.6 |  | 
35 | GACGUGUGAGGAUAUGCCGUGCCGGUCCGGAAGGUUCGGGUGCAGAAGGCACAUGAGGAUCACCCAUGUGUAAG | 23.4 | 32.5 |  | 
36 | AUUAAAACAUAGGAUAUCGAAUUUAUCAUUUAACGAGAAGGAUGAACAUGAGGAUCACCCAUGUGGUAUCAUGG | 361 | 207 |  | 
37 | GUAGCAUUCUGAGGAUAUUCAUACCGGAAACGGACAUGAGGAUCACCCAUGUGGCGAAAGCCUAGGGAGAAGGCAGUAUGCUAC |  |  | 56.6 | 13.8
38 | AAGUGUGGAUGAGGAUAUCAGCUGUAACUGACGUCGACAUGAGGAUCACCCAUGUUGCUAAAGGGUGAGAAGGCAUUUGCGCAA |  |  | 481 | 53.8

Row | Sequence | apparent Kd [1] [nM] | apparent Kd [2] [nM] | apparent Kd [3] [nM] | apparent Kd [4] [nM]
39 | AGAAAUUAGUGAGGAUAUGCAUAAUAUUUAGCUGCAGAAGGCACGGACCACAAGACAUGAGGAUCACCCAUGUGGUAUAUAGAU | 24.9 | 30.9 |  | 
40 | GAGAGGUCAGGAUAUACGGAGAGAGGGAGUUGGUGAGGGUAACAUGAGGAUCACCCAUGUAGAAGGGACUAAGG | 27.6 | 30.1 |  | 
41 | AUACCACGAGGAUAUCGUCUAUUUCACAUGAGGAUCACCCAUGUUAUCUUUGUUUUGUUUCGAGAAGGCGUGUUUU | 30.9 | 20.9 |  | 
42 | UUAGGAUCAGGAUAUGAUGUUUUAAACAUGAGGAUCACCCAUGUAGAUCCUGAAUCAACAUCAGAAGGGAUAAUUU | 56.6 | 184 |  | 
43 | CACUGCAAUGUAGGAUAUCGACUGGAAUACAGUCGAGAAGGACAUGAGGAUCACCCAUGUCAUCCUAAUAAUAAAUAAGCAGUG | 14.4 | 19.5 |  | 
44 | AGUAACAGAGGAUAUACUAUUUUAUGUGUUUGUUAUUUUAAACAUGAGGAUCACCCAUGUAGAAGGCUGAAUGA | 28.4 | 29.1 |  | 
45 | AGCAGGUGAGGAUAUCGAUUAAGAUUAACAUUAUUAUUAAACGAGAAGGCACAUGAGGAUCACCCAUGUAAGGA | 29.9 | 41.3 |  | 
46 | AUGAGUAAAGCAGGAUAUCUAUUGUCUCUGUAACAUGAGGAUCACCCAUGUAGAGAAGGGCUUAGUCAUUCUCUUCGGAGUUGU | 17.4 | 16.6 |  | 
47 | CCCAUCGCAUGAGGAUAUGGUCAGCUUUGCUGACCAGAAGGCAUGUCAUAAGACAUGAGGAUCACCCAUGUAGUUAAGAUGGGA |  |  | 654 | 48.3
48 | CGGUCGAUGUAAGGAUAUCGACUGGAAUACAGUCGAGAAGGUACAUGAGGAUCACCCAUGUAAACCUAUAAUAAAUAACGACCG | 11.7 | 14.4 |  | 
49 | UUAGCAUACCGAGGAUAUUCAUAUAAUAAAUAAACAUGAGGAUCACCCAUGUGGCGAAAGCCUAGGGAGAAGGCGGAAUGCUUU |  |  | 177 | 28.1
50 | CUUUUAUAAUAGAAGGUAGACUUUAUGAGGAUCACCCAUGUGUUGGUACUAAGGAUAUGUAGUAACAUGAGGAUCACCCAUGUU |  |  | 25.9 | 26.5
51 | CGUGUUAACGAAGGAUAUGGAUACAUGAGGAUCACCCAUGUAUAUUUUGUGAUCUUGUUUAAGAUCCAGAAGGUCGUAUACACG | 33.8 | 84.7 |  | 
52 | UACAGCUCGACAGGAUAUACAUCACUGCUUCGGCAGUGUAUCUUAAUAACAUGAGGAUCACCCAUGUAGAAGGGUCGAGCUGUA | 18.1 | 32.8 |  | 
53 | UGUCGGAGCAGAGGAUAUAACAUGAGGAUCACCCAUGUAAUAAGAUCAAGCUGGAAACAGCAAUGUUAGAAGGCUGCUCCGACA | 219 | 1010 |  | 
54 | UUUUUGUGAGGAUAUUAGUAGUAAAAAAAUAAAAUUACUACUGAGAAGGCACAUGAGGAUCACCCAUGUUCCUC | 35.7 | 174 |  | 
55 | AAACACGGACAUGAGGAUCACCCAUGUGGCGAAAGCCUUGGGAGAAGGCCGAUUGCAAAGCAAUCGGAGGAUAUUCAUACCGUG |  |  | 1250 | 57
56 | GACUUGUCAGGAUAUCUUACAUUUGCAUCUUAGUUACCAUUGGAGAAGGGACAUGAGGAUCACCCAUGUUUGGU | 35.1 | 34.4 |  | 
